Here are results for two compounds from ChEMBL document CHEMBL4400542, “Epidermal Growth Factor Receptor-Targeted Multifunctional Photosensitizers for Bladder Cancer Imaging and Photodynamic Therapy” (J Med Chem, 2019).

A short description of data set [1]: Drug accumulation in mitochondria of human T24 cells at 500 nM formulated with 1% tween 80 solution after 24 hrs by mitotracker red based fluorimetry. The data set is classed as ADME. The conditions noted are these: t-24, 24 h, 0.5 µM.
The nature of data set [2]: Drug uptake in human UM-UC-3 cells assessed as increase in gray value intensity at 500 nM after 48 hrs in absence of gleevec by Hoechst 33342 staining based fluorescence microscopy. The conditions noted are these: umuc3, 24 h, 0.5 µM, in the assay text read “24 hrs” for “48 hrs”. The data set is classed as ADME, cell-based. Put shortly: (§1)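 Cells plated at 100k per well, grown to 80% confluency, refreshed, then incubated 24 h with PS at 500 nM with or without Gleevec 5 µM. Washed twice with PBS, Hoechst 33342 added, imaged by fluorescence microscopy; grey value normalized to cell number, triplicate groups and images.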

Data set [3] can be described thus: Drug accumulation in mitochondria of human T24 cells at 500 nM formulated with 2% pluronic F-127 solution after 24 hrs by mitotracker red based fluorimetry. The following applies: t-24, 24 h, 0.5 µM. The data set is classed as ADME.
Data set [4] can be described thus: Drug uptake in human UM-UC-3 cells assessed as increase in gray value intensity at 500 nM after 48 hrs in presence of gleevec by Hoechst 33342 staining based fluorescence microscopy. It is filed as ADME, cell-based. The following applies: umuc3, 24 h, 0.5 µM, in the assay text read “after 24 hrs” for “after 48 hrs”. Put shortly:
as §1

Data set [5] is described as follows: Drug accumulation in lysosomes of human UM-UC-3 cells at 500 nM formulated with 1% tween 80 solution after 24 hrs by lysosphere green based fluorimetry. It is filed as ADME, subcellular, Lysosome. The following applies: umuc3, 24 h, 0.5 µM.
Data set [6] can be described thus: Stability at -20 degC for 2 months. It is filed as physicochemical. The following applies: 1461 h. In a few lines:
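Formulated PS stored at -4 °C or -20 °C for two months; checked for precipitation and pH change.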

Data set [7] in a line: Stability at -4 degC for 2 months. The data set is classed as physicochemical. The conditions noted are these: 1461 h. In a few lines:
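Photosensitizer formulations in Tween80 or Pluronic F-127 were stored at -4 °C, alongside a -20 °C set, for two months. Stability was judged by visible precipitation and change in pH.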

The nature of data set [8]: Drug uptake in human UM-UC-3 cells xenografted in SCID mouse at 0.47 umol/kg formulated with 1% tween 80 solution and measured at 24 hrs post injection by IVIS analysis. The conditions noted are these: in vivo. The data set is classed as ADME, cell-based, UMUC3. In a few lines: (§2)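 SCID mice (3/group) bearing UMUC3 or T24 tumors of 4–5 mm injected with PS at 0.47 µmol/kg in Tween80 or Pluronic F-127. Tumor, liver and skin fluorescence followed by IVIS optical imaging (ex 675 nm, em 720) at several time points including 24 h.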
For orientation: In xenograft studies the graft and the host belong to different species.

The nature of data set [9]: Drug accumulation in human UM-UC-3 cells at 500 nM formulated with 1% tween 80 solution after 24 hrs by CARY-fluorimetry. The data set is classed as ADME, cell-based. The conditions noted are these: umuc3, 24 h, 0.5 µM.
A short description of data set [10]: Drug uptake in human T24 cells assessed as increase in gray value intensity at 1 uM pretreated for 24 hrs followed by compound washout and measured after 4 hrs by Hoechst 33342 staining based fluorescence microscopy. It is filed as ADME, cell-based. The conditions noted are these: t-24, 4 h. Put shortly:
(§3)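 Cells pre-incubated 24 h with free erlotinib before PS addition. Legend describes PS at 1 uM or erlotinib at 3 uM for 4 h, then three warm PBS washes. Imaged by fluorescence microscopy; grey value per field normalized to cell count, triplicate wells, each imaged in triplicate.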

For data set [11], the system named is UMUC3. In words: Anti-tumor activity against human UM-UC-3 cells xenografted in SCID mouse assessed as tumor cure at 0.47 umol/kg, iv in presence of 135 J/cm2 light irradiation at 24 hrs post injection and measured at day 60. It is filed as functional. In a few lines: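 UMUC-3 cells implanted in right flank of SCID mice; at 4–5 mm tumors, PS given i.v. at 0.47 µmol/kg. Tumors exposed to 665 nm light, 135 J/cm2 at 75 mW/cm2, 24 h post-injection. Tumor regrowth monitored daily; mice euthanized at >400 mm3; tumor-free status scored at day 60.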

Data set [12] in a line: Drug uptake in human T24 cells xenografted in SCID mouse at 0.47 umol/kg formulated with 1% tween 80 solution and measured at 24 hrs post injection by IVIS analysis. The conditions noted are these: in vivo. It is filed as ADME, cell-based, T-24. Put shortly: as §2
Data set [13] relates to T-24. In words: Photo-activated cytotoxicity against human T24 cells assessed as reduction in cell viability preincubated for 24 hrs followed by 1 J/cm2 light irradiation and measured after 48 hrs formulated with 2% pluronic F-127 solution by MTT assay. It is filed as functional, cell-based. The following applies: T-24, light or radiation study. In a few lines:
(§4)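 Cells plated at 10k per well, allowed 24 h to adhere, then PS added in two-fold dilutions from 1 µM top for 24 h. Irradiated at 665 nm, 1.0 J/cm2 at 3.2 mW/cm2. Viability by MTT 48 h after PDT: about 2 h incubation, formazan dissolved in DMSO, absorbance at 570 nm.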

The nature of data set [14]: Drug accumulation in human UM-UC-3 cells at 500 nM formulated with 2% pluronic F-127 solution after 24 hrs by CARY-fluorimetry. It is filed as ADME, cell-based. The conditions noted are these: umuc3, 24 h, 0.5 µM.
Data set [15] is described as follows: Drug accumulation in lysosomes of human T24 cells at 500 nM formulated with 1% tween 80 solution after 24 hrs by lysosphere green based fluorimetry. It is filed as ADME, subcellular, Lysosome. The following applies: t-24, 24 h, 0.5 µM.
Data set [16] in a line: Drug accumulation in lysosomes of human T24 cells at 500 nM formulated with 2% pluronic F-127 solution after 24 hrs by lysosphere green based fluorimetry. It is filed as ADME, subcellular, Lysosome. The following applies: t-24, 24 h, 0.5 µM.
Data set [17] has as its system T-24. In words: Induction of apoptosis in human T24 cells assessed as increase in apoptotic cells at 1 uM in absence of light by Annexin V/propidium iodide-staining based flow cytometry. It is filed as cell-based. The following applies: t-24, 1 µM.
Data set [18] is described as follows: Drug accumulation in mitochondria of human UM-UC-3 cells at 500 nM formulated with 1% tween 80 solution after 24 hrs by mitotracker red based fluorimetry. The following applies: umuc3, 24 h, 0.5 µM. The data set is classed as ADME.
Data set [19] in a line: Drug uptake in human UM-UC-3 cells xenografted in SCID mouse at 0.47 umol/kg formulated with 2% pluronic F-127 solution and measured at 24 hrs post injection by IVIS analysis. It is filed as ADME, cell-based, UMUC3. The following applies: in vivo. Put shortly:
as §2

Data set [20] in a line: Drug accumulation in mitochondria of human UM-UC-3 cells at 500 nM formulated with 2% pluronic F-127 solution after 24 hrs by mitotracker red based fluorimetry. The conditions noted are these: umuc3, 24 h, 0.5 µM. It is filed as ADME.
Data set [21] is described as follows: Drug uptake in human UM-UC-3 cells assessed as increase in gray value intensity at 1 uM pretreated for 24 hrs followed by compound washout and measured after 4 hrs by Hoechst 33342 staining based fluorescence microscopy. The data set is classed as ADME, cell-based. The following applies: umuc3, 4 h. Put shortly: as §3
For data set [22], the system named is UMUC3. In words: Induction of oxidative stress in human UM-UC-3 cells assessed as increase in ROS production at 1 uM in presence of 1 J/cm2 light irradiation and measured at 20 min post light exposure by DCFDA-fluorescence based assay relative to control. It is filed as functional. Put shortly:
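UMUC3 cells at 10k per well; after 24 h, PS added at 1 µM for 24 h (Tween80 formulation). DCFDA 1 µM for 20 min, fluorescence read (ex 492, em 517). Then 665 nm light, 1 J total at 3.2 mW/cm2, and read again. No-DCFDA background subtracted; 0.05% H2O2 control wells.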

Data set [23] relates to T-24. In words: Photo-activated cytotoxicity against human T24 cells assessed as reduction in cell viability preincubated for 24 hrs followed by 1 J/cm2 light irradiation and measured after 48 hrs formulated with 1% tween 80 solution by MTT assay. The data set is classed as functional, cell-based. The conditions noted are these: T-24, light or radiation study. In a few lines:
as §4

Data set [24] in a line: Drug accumulation in lysosomes of human UM-UC-3 cells at 500 nM formulated with 2% pluronic F-127 solution after 24 hrs by lysosphere green based fluorimetry. The conditions noted are these: umuc3, 24 h, 0.5 µM. The data set is classed as ADME, subcellular, Lysosome.
Data set [25] deals with UMUC3. In words: Photo-activated cytotoxicity against human UM-UC-3 cells assessed as reduction in cell viability preincubated for 24 hrs followed by 1 J/cm2 light irradiation and measured after 48 hrs formulated with 2% pluronic F-127 solution by MTT assay. The conditions noted are these: UMUC3, light or radiation study. The data set is classed as functional, cell-based. In a few lines:
as §4
(In general: Tetrazolium dyes change colour on reduction, which living cells bring about.)

Data set [26] deals with UMUC3. In words: Photo-activated cytotoxicity against human UM-UC-3 cells assessed as reduction in cell viability preincubated for 24 hrs followed by 1 J/cm2 light irradiation and measured after 48 hrs formulated with 1% tween 80 solution by MTT assay. The data set is classed as functional, cell-based. The following applies: UMUC3, light or radiation study. Put shortly: as §4

Data set [27] relates to UMUC3. In words: Induction of apoptosis in human UM-UC-3 cells assessed as increase in apoptotic cells at 1 uM in absence of light by Annexin V/propidium iodide-staining based flow cytometry. The conditions noted are these: umuc3, 1 µM. It is filed as cell-based.
Data set [28] can be described thus: Drug uptake in human T24 cells xenografted in SCID mouse at 0.47 umol/kg formulated with 2% pluronic F-127 solution and measured at 24 hrs post injection by IVIS analysis. It is filed as ADME, cell-based, T-24. The conditions noted are these: in vivo. Put shortly: as §2
Data set [29] in a line: Drug uptake in human UM-UC-3 cells xenografted in SCID mouse at 15 uCi, iv measured at 24 to 72 post injection by PET imaging analysis. The following applies: in vivo. It is filed as ADME, organism-based, UMUC3. In a few lines: (§5)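 SCID mice (3/group) with UMUC3 tumors first given 18F-FDG (50 µCi) and imaged at 110 min. At 24 h later, 124I-labelled agent given i.v. (50, 25 or 15 µCi); microPET at 24, 48, 72 h post-injection, same bed position. Injected dose checked by well gamma counter, within ±5%.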

Data set [30] in a line: Drug uptake in human UM-UC-3 cells xenografted in SCID mouse at 50 uCi, iv administered at 24 hrs post imaging and measured at 24 to 72 post injection by PET imaging analysis. The data set is classed as ADME, organism-based, UMUC3. The conditions noted are these: in vivo. Put shortly: as §5

In general, IC50 refers to the concentration at which inhibition is half-maximal.

As for `CCC1=C(C)c2cc3[nH]c(cc4nc(c5c6[nH]c(cc1n2)c(C)c6C(=O)C5)[C@@H](CCC(=O)NCc1cccc(C#Cc2cccc(Nc5ncnc6cc(OCCOC)c(OCCOC)cc56)c2)c1)[C@@H]4C)c(C)c3C(C)OCc1cccc([127I])c1` (stereo not given in full), the Drug uptake result in [1] was “Active”; in data set [2], “Not Active”; in data set [3], “Active”; in [4] it was “Not Active”; in [5] it was “Active”; in data set [8], “Active”. Also, the Drug uptake result in data set [9], in data set [10], in [12], in [14], in data set [15] and in data set [16] was “Active” in each case. The Drug uptake result in [18] is recorded as “Active”; in data set [19], “Active”; in [20], “Active”; in data set [21] it was “Not Active”; in [24], “Active”; in [28], “Active”. Also, the Stability result in data set [6] and in data set [7] was “Stable” throughout. Further, the results for the Activity in the data set with UMUC3 [11], in the data set on T-24 [17] and in the data set with UMUC3 [27] were 55%, “Non-Toxic” and “Non-Toxic”, respectively. Moreover, the IC50 with T-24 [13] came to 0.315 µM; in the data set on T-24 [23], 0.137 µM; in the data set on UMUC3 [25], 0.0584 µM; in the data set with UMUC3 [26], 0.0364 µM. The “fold change (FC)” value in the data set with UMUC3 [22] is 4.5.

With `CCC1=C(C)c2cc3[nH]c(cc4nc(c5c6[nH]c(cc1n2)c(C)c6C(=O)C5)[C@@H](CCC(=O)NCc1cccc(C#Cc2cccc(Nc5ncnc6cc(OCCOC)c(OCCOC)cc56)c2)c1)[C@@H]4C)c(C)c3C(C)OCc1cccc([124I])c1` (stereo not given in full), the Drug uptake result in data set [29] and in [30] was “Active” in each case.
